Results pooled from the literature.
FLT3 N841I: Receptor-type tyrosine-protein kinase FLT3 (FLT3, Homo sapiens, UniProt P36888, N841I)
FLT3 D835H: Receptor-type tyrosine-protein kinase FLT3 (FLT3, Homo sapiens, UniProt P36888, D835H)
FLT3 autoinhibited: Receptor-type tyrosine-protein kinase FLT3, autoinhibited (FLT3, Homo sapiens, UniProt P36888)
FLT3 D835Y: Receptor-type tyrosine-protein kinase FLT3 (FLT3, Homo sapiens, UniProt P36888, D835Y)
FLT3: Receptor-type tyrosine-protein kinase FLT3 (FLT3, Homo sapiens, UniProt P36888)

For `Cn1nc(C(=O)NCc2ccc(C(=O)O)cc2)cc1-c1ccc2[nH]ccc2c1`, the remaining binding was 100% (FLT3 N841I; cell-free assay, competition with immobilised ligand; 0.1 µM).
`Cc1cnc(Nc2ccc(C(=O)N3CCC(N4CCCC4)CC3)cc2)nc1-c1cc2ccccc2s1` gave a remaining binding of 1.1% (FLT3 D835H; binding, competition with immobilised ligand; 1 µM).
`Cc1nccc(COC(=O)N2C[C@@H]3[C@@H](CNC(=O)c4ccc5[nH]nnc5c4)[C@@H]3C2)n1` gave a remaining binding of 93% (FLT3 autoinhibited; cell-free assay, competition with immobilised ligand; 1 µM).
`O=C(c1ccc(Nc2ncc(Cl)c(-c3ccc(Cl)s3)n2)cc1)N1CCC(N2CCCC2)CC1` has a remaining binding of 1.1% (FLT3 D835Y; binding, competition with immobilised ligand; 1 µM).
For `N[C@H]1CCN(c2nccc(-c3cnn4ncccc34)n2)C1`, the remaining binding was 99% (FLT3 autoinhibited; binding; 1 µM).
With `CCS(=O)(=O)c1cc2cc(C[C@@](O)(CC(C)(C)c3ccc(F)cc3C(N)=O)C(F)(F)F)[nH]c2cn1` the remaining binding was 99% (FLT3 D835Y; cell-free assay, competition with immobilised ligand; 1 µM).
For `CN(CCCC(F)(F)F)c1nccc(-c2cnn3ncccc23)n1`, the remaining binding was 100% (FLT3 autoinhibited; binding; 1 µM).
`O=C(NCCCN1CCOCC1)c1ccc(Nc2ncc(Cl)c(-c3ccc(Cl)s3)n2)cc1` gave a remaining binding of 5.1% (Receptor-type tyrosine-protein kinase FLT3 (FLT3, Homo sapiens, UniProt P36888, F691L/ITD); binding, competition with immobilised ligand; 1 µM).
For `C[C@H](c1ccnc(Nc2nc3ccc(-c4cc(N(C)C)ncn4)cc3[nH]2)c1)N1CCN(C(=O)CC(F)(F)F)CC1`, the remaining binding was 67% (FLT3; cell-free assay, competition with immobilised ligand; 0.1 µM).
`C=CC(=O)N1CCC(C(=O)NCC(=O)N2CCN(c3nc(-c4cnc(N)nc4C(F)F)nc(N4CCOCC4)n3)CC2)CC1` has a remaining binding of 100% (FLT3 N841I; binding, competition with immobilised ligand; 1 µM).
For `CCc1ccccc1C(=O)Nc1n[nH]c2c(C)c(F)c(C3C(C#N)=C(C)N(C)C(C)=C3C#N)cc12`, the remaining binding was 88% (FLT3 autoinhibited; cell-free assay, competition with immobilised ligand; 1 µM).
For `O=C(c1ccc(Nc2nccc(-c3cc4ccccc4s3)n2)cc1)N1CCC(N2CCCC2)CC1`, the remaining binding was 64% (FLT3 autoinhibited; binding, competition with immobilised ligand; 1 µM).
`COc1cnc(Nc2cccc(S(N)(=O)=O)c2)nc1N1CCN(c2ccccc2)C(=O)C1` has a remaining binding of 97% (FLT3; binding, competition with immobilised ligand; 1 µM).
`COc1ncc2cc3ccccc3nc2c1C#N` has a remaining binding of 100% (FLT3 N841I; cell-free assay, competition with immobilised ligand; 5 µM).
`CN(C)c1ncnc(-c2ccc3nc(Nc4cc(CN5CCN(C(=O)CC(F)(F)F)CC5)ccn4)[nH]c3c2)c1Cl` has a remaining binding of 38% (FLT3 D835Y; cell-free assay, competition with immobilised ligand; 1 µM).
The remaining binding of `O=C(NCCCN1CCOCC1)c1ccc(Nc2nccc(-c3cc4ccccc4s3)n2)cc1` is reported as 67% (FLT3 autoinhibited; binding, competition with immobilised ligand; 1 µM).
The remaining binding of `C[C@H]1CCN(c2nccc(-c3cnn4ncccc34)n2)C1` is reported as 72% (FLT3 autoinhibited; binding; 1 µM).
`O=C(Nc1c[nH]nc1C(=O)NC1CCNCC1)c1cc(F)cc(F)c1` gave a remaining binding of 100% (FLT3 D835H; binding, competition with immobilised ligand; 1 µM).
With `CN(c1ccnc(CNc2nc(Nc3ccc4c(c3)CC(=O)N4)ncc2C(F)(F)F)n1)S(C)(=O)=O` the remaining binding was 15% (FLT3 D835H; cell-free assay, competition with immobilised ligand; 1 µM).
With `Cc1cnn2ncc(-c3ccnc(N(C)C)n3)c2c1` the remaining binding was 66% (Receptor-type tyrosine-protein kinase FLT3 (FLT3, Homo sapiens, UniProt P36888, D835V); binding; 1 µM).
`NS(=O)(=O)c1cc(NC(=O)Cc2ccccc2)ccc1Oc1cccc(Cl)c1` has a remaining binding of 100% (FLT3; cell-free assay, competition with immobilised ligand; 1 µM).
`CN(C)c1ncc(F)c(-c2cnn3ncccc23)n1` gave a remaining binding of 100% (Receptor-type tyrosine-protein kinase FLT3 (FLT3, Homo sapiens, UniProt P36888, K663Q); binding; 1 µM).
`O=C(c1ccc(Nc2ncc(Cl)c(-c3cc4ccccc4s3)n2)cc1)N1CCC(N2CCCC2)CC1` has a remaining binding of 2.5% (FLT3; binding, competition with immobilised ligand; 1 µM).
With `COc1cnc(Nc2cccc(S(N)(=O)=O)c2)nc1N1CCN(c2ccccc2)CC1` the remaining binding was 91% (FLT3 autoinhibited; binding, competition with immobilised ligand; 1 µM).
With `CN(C)c1nccc(-c2cnc3ncccn23)n1` the remaining binding was 78% (FLT3 D835Y; binding; 1 µM).
